The target in experiment [1] is T1, Alpha-1A adrenergic receptor (Rattus norvegicus) (UniProt P43140).
T1 sequence (whole entry): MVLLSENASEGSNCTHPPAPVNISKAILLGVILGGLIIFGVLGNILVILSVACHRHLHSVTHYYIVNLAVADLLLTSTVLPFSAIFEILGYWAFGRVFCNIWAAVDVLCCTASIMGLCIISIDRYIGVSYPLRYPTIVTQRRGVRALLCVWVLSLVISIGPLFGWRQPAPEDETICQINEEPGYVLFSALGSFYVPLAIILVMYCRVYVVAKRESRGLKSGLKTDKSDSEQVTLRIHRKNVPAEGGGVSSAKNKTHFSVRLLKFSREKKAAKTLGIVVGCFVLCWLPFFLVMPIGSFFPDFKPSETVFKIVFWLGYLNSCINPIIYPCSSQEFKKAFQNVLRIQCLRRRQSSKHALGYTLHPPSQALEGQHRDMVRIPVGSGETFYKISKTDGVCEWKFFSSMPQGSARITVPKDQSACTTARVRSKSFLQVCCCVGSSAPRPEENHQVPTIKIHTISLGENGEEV
Description: Antagonist affinity was expressed as apparent pKb at Alpha-1A adrenergic receptor on isolated rat prostatic vas deferens (alpha1A). Format: functional, tissue-based. In a few lines:
(§1)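 Rat prostatic vas deferens in Tyrode with 0.1 μM cocaine. Equilibrated 60 min, primed twice with 10 μM noradrenaline, then a control cumulative (–)-noradrenaline curve recorded isometrically. Antagonist equilibrated 30 min before a repeat curve. Apparent pKb = log(DR−1) − log[B], with DR as the ratio of agonist EC50 with/without antagonist. 2–3 antagonist concentrations, each tested four times.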

Experiment [2] addresses T2, Alpha-1A adrenergic receptor (Homo sapiens) (UniProt P35348).
T2 sequence (whole entry): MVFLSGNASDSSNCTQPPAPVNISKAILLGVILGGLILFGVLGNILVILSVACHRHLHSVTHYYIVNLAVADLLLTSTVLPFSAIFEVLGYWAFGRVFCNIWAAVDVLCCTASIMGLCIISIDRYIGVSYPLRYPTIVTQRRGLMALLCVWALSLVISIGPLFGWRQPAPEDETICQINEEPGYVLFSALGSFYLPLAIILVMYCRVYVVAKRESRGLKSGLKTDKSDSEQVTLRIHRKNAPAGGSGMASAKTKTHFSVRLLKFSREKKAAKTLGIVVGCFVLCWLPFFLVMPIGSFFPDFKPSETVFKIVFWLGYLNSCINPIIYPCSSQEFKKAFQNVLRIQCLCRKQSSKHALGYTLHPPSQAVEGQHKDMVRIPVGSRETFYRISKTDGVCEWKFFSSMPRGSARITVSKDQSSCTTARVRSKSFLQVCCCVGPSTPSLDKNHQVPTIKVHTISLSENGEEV
Description: The binding affinity was evaluated on cloned human Alpha-1A adrenergic receptor expressed in chinese hamster ovary(CHO) cells by using [3H]prazosin as radioligand. Format: cell-based. In a few lines: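 Membranes (30 μg protein) from CHO cells stably expressing each human α1 subtype, in 50 mM Tris-HCl pH 7.4. Incubated with 0.1–0.4 nM [3H]prazosin for 30 min at 25 °C, competitor 1 pM–10 μM. Nonspecific binding with 10 μM phentolamine. Ki by Cheng-Prusoff. 2–3 experiments in triplicate.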

Experiment [3] deals with Alpha-1B adrenergic receptor (Cavia porcellus). Description: Antagonist affinity was expressed as apparent pKb at Alpha-1B adrenergic receptor on isolated Guinea pig spleen (Alpha-1B).
Experiment [4] has as its target D(2) dopamine receptor (Rattus norvegicus) (UniProt P61169). Description: The binding affinity was evaluated on Dopamine receptor D2 expressed in rat striatum by using [3H]spiperone as radioligand. Format: tissue-based. In a few lines:
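Rat striatum membranes in Tris-HCl with 10 μM pargyline, 0.1% ascorbic acid, 120 mM NaCl, 5 mM KCl, 2 mM CaCl2, 1 mM MgCl2. Incubated 15 min at 37 °C with 0.2–0.6 nM [3H]spiperone. Nonspecific binding with 1 μM (+)-butaclamol. Ki by Cheng-Prusoff. 2–3 experiments in triplicate.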

The target in experiment [5] is T1, Alpha-1A adrenergic receptor (Rattus norvegicus). Put plainly: Antagonist affinity was expressed as apparent pKb at alpha-1 adrenoceptors on isolated rat prostatic vas deferens (Alpha-1A adrenergic receptor). It counts as functional, tissue-based. The gist of the method: as §1
Experiment [6] relates to Alpha-1B adrenergic receptor (Cavia porcellus). Description: Antagonist affinity was expressed as apparent pKb at alpha-1B adrenergic receptor on isolated Guinea pig spleen (Alpha-1B adrenergic receptor).
Experiment [7] has as its target T3, Alpha-1D adrenergic receptor (Rattus norvegicus) (UniProt P23944).
T3 sequence (whole entry): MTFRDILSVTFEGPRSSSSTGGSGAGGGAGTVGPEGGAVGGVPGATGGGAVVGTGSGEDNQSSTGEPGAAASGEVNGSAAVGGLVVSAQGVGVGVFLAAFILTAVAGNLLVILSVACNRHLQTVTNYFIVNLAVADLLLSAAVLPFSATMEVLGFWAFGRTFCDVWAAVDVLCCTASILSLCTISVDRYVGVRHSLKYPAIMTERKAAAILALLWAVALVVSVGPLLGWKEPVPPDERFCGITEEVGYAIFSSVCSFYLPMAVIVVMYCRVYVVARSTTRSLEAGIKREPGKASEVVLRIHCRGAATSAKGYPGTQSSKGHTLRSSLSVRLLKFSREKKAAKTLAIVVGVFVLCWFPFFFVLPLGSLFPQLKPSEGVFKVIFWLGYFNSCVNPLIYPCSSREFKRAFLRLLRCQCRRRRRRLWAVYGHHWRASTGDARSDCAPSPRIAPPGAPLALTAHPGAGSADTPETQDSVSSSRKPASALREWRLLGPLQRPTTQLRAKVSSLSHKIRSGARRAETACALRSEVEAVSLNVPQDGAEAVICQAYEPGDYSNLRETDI
Description: Antagonist affinity was expressed as apparent pKb at alpha-1D adrenergic receptor on isolated rat thoracic aorta (Alpha-1D adrenergic receptor). It counts as functional, tissue-based. In a few lines:
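Helicoidal strips of rat thoracic aorta at 1 g tension, with 0.1 μM cocaine and 1 μM propranolol. After ≥1 h equilibration, cumulative (–)-noradrenaline curves at 30-min intervals; the third served as control. Antagonist equilibrated 30 min before the fourth curve. Apparent pKb from log(DR−1) − log[B], 2–3 antagonist concentrations, each tested four times.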

The values that follow come from ChEMBL document CHEMBL1132324, “Structure-activity relationships in 1,4-benzodioxan-related compounds. 6. Role of the dioxane unit on selectivity for alpha(1)-adrenoreceptor subtypes” (J Med Chem, 1999).

Sequence of D(2) dopamine receptor (Rattus norvegicus) (P61169 whole entry): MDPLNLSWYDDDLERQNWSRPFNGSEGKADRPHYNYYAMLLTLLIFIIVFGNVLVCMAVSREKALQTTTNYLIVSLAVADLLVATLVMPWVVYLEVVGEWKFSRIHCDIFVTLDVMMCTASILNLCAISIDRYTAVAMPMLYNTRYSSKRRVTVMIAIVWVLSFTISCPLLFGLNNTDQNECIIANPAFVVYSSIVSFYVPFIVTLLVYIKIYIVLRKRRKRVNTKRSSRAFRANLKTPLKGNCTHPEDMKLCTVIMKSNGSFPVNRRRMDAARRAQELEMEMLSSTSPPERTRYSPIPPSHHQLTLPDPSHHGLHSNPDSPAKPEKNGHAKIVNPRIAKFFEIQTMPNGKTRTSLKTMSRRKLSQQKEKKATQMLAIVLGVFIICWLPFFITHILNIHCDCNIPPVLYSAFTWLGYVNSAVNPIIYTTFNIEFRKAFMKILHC

The pKb is −log10 of the Kb, conventionally taken in molar units. Usually pKi stands for −log10 of the Ki, conventionally taken in molar units. A lower pKi goes with a high Ki. Consider `COc1cccc(OC)c1OCCNCC1Oc2ccccc2CC1c1ccccc1` (stereo in doubt; 7), for which the pKb came out at 7.36 in experiment [1] and 5.54 in experiment [3]. Besides, the figures for the pKi in experiment [2] and in experiment [4] were 8.49 and below 6, respectively.
`COc1cccc(OC)c1OCCNCC1C(=O)c2ccccc2OC1c1ccccc1` (stereo unspecified): the pKb in experiment [5] came to 7.88; in experiment [6] it was 6.05; in experiment [7], 6.98. This compound displayed a pKi in experiment [4] below 6.
As for `COc1cccc(OC)c1OCCNCCOc1ccccc1OCc1ccccc1`, the pKb in experiment [1] turned out to be 8.39; in experiment [3] it was 7.87. The compound also returned a pKi in experiment [2] of 9.33.
